Cardio protect: myocardial damage modulation in H9c2 cells | H9c2 cardiomyocytes, H2O2 injury protection, ATPLite, 2 h | protection from H2O2 cell death, % at 20 µM | 360,000 compounds, 0.63% hits | AID 588492;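 active means compounds giving at least 50% protection of heart cells from peroxide-induced death in the single-dose screen, raw or plate-pattern-corrected value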
MIN6 prolif: induces beta-cell replication in MIN6 cells | proliferation, % at 10 µM | 330,000 compounds, 0.29% hits | AID 2380 | MIN6 cells proliferation, ATPlite luminescence, 48 h; cells starved in 0.2% serum; 100% = growth in 10% serum;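 active means compounds whose signal lies at least 3.5 SD above the mean of all wells on their plate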
CRFR2-BP antag: blocks CRF-induced signaling of the CRF-BP/CRF-R2 complex; HEK293 CRF-R2/CRF-BP, CRF-induced calcium fluorescence; inhibition, % at 11.8 µM; 350,000 compounds, 0.59% hits; AID 588475;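 active means inhibition of the ligand-induced calcium signal above about 50% at the single tested concentration, limit read from the data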
iPSC survival up: increases survival of single human iPS cells. 360,000 compounds, 0.044% hits. hiPSC single-cell survival, ATPlite luminescence; 100% = ROCK inhibitor wells, 0% = DMSO. AID 602274. survival enhancement, % at 20 µM; in the data active means survival enhancement above about 18%;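 further: cells exposed to compounds for 16 hours before the ATP read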
CRFR2-BP ag: CRF-BP/CRF-R2 complex agonism; HEK293 CRF-R2/CRF-BP, calcium dye fluorescence (FLIPR); percent of saturating CRF peptide response; activation, % at 13.2 µM; 350,000 compounds, 0.46% hits;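 active means activation of at least 50%, plus an integration ratio under a set limit after plate pattern correction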
UCH37 inh: blocks the human deubiquitinase UCH37. Q9Y5K5. purified proteasome/UCH37, Ub-AMC cleavage fluorescence. inhibition, % (test concentration not listed). 330,000 compounds, 0.33% hits. AID 588478;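 active means mean inhibition over replicate wells above about 20%, limit read from the data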
Target sequence (Q9Y5K5 whole entry, looked up): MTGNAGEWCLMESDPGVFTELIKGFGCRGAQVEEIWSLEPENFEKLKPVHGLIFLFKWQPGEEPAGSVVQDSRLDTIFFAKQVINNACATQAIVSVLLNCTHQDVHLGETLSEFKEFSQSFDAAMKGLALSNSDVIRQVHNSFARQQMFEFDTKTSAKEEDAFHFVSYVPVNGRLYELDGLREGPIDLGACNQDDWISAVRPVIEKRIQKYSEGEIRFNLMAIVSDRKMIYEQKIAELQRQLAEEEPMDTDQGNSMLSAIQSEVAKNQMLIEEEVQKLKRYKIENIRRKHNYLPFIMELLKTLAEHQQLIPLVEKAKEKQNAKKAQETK
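Material: Human UCH37 enzyme supplied as purified proteasome complex | Schedule: 30 min preincubation with enzyme, 25 min cleavage at room temperature | Detection: AMC fluorescence 355/460 nm | Measure: % inhibition of Ub-AMC cleavage fluorescence | Controls: Wells without proteasome as full block, compound-free enzyme plus substrate as uninhibited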
Hits are given with their value; i = inactive; nt = not tested or not shown. The list is not random: actives were taken first. Their share in the collection is about 2.1%.

SMILES	Cardio protect	MIN6 prolif	CRFR2-BP antag	iPSC survival up	CRFR2-BP ag	UCH37 inh
Brc1ccc(-c2nn3c(-c4ccco4)nnc3s2)o1	94	i	i	i	i	i
CC(=NNC(=O)c1ccc(OC2OCCOC2Oc2ccc(C(=O)NN=C(C)c3ccncc3)cc2)cc1)c1ccncc1 (stereo unspecified)	nt	nt	nt	nt	nt	i
CCSc1nsc(NC(=O)Nc2cccc(F)c2)n1	i	i	i	i	52.0	nt
CC(=O)Nc1ccc(NC2=CC(=NS(=O)(=O)c3cccs3)c3ccccc3C2=O)cc1	nt	nt	nt	nt	nt	29
O=C(NN=Cc1ccc(OCCCF)cc1)c1cc(OCC(F)(F)F)ccc1OCC(F)(F)F	nt	nt	nt	nt	nt	i
COc1ccc([N+](=O)[O-])cc1N(CC(=O)NCCCOC(C)C)S(C)(=O)=O	i	i	59.5	i	i	i
O=Nc1nc2ncccn2c1-c1ccccc1	i	nt	58	i	i	nt
CCOC(=O)c1cnc(-c2ccccc2O)nc1Cl	i	i	i	i	i	i
Cc1cccc(C=CC(=O)c2ccccc2)c1	i	nt	i	i	i	i
CN(C)C=Nc1cc(=O)[nH]c(=O)n1Cc1ccccc1	nt	nt	nt	nt	nt	i
Cc1onc(-c2ccccc2)c1C(=O)NNC(=S)NC(=O)c1ccc(Br)cc1	i	nt	i	i	150.3	i
COc1ccc(CNC(=O)CN(C)S(=O)(=O)c2ccc3c(c2)n(C)c(=O)c(=O)n3C)cc1	i	i	69	i	i	i
Cc1ccc(C)n1-c1ccc(C(=O)NN=Cc2ccncc2)cc1	nt	nt	nt	nt	nt	i
Cn1cc(C(Cc2ccccc2)=NO)c2ccccc21	nt	nt	nt	nt	nt	i
Cn1cc(C(=O)NN=C/C(Br)=C\c2ccccc2)ccc1=O	nt	nt	nt	nt	nt	i
CC(=NNC(=O)c1ccccc1O)c1ccc(N2C(=O)C3CCCCC3C2=O)cc1 (stereo unspecified)	nt	nt	nt	nt	nt	i
CN(C)c1ccc(C=NNc2nc3ccccc3o2)cc1	nt	nt	nt	nt	nt	i
O=C1NC(=S)S/C1=C\c1cc(Cl)ccc1Cl	i	nt	70	i	i	i
O=C(O)C(=O)/C(=C\c1cccc2ccccc12)c1ccc2ccccc2n1	i	i	i	i	96	i
CCC(=O)Nc1ccc(N/C(N)=N/c2nc(C)cc(C)n2)cc1	i	i	i	i	i	i
CCOc1ccc2ccc(OCC)c(C=Nn3cnnc3)c2c1	nt	nt	nt	nt	nt	i
CCOc1ccc(NC(=O)CSc2ccc(-c3ccccn3)nn2)cc1	i	i	i	i	i	i
O=[N+]([O-])c1cc(-c2ccccc2)cc([N+](=O)[O-])c1O	i	nt	65	i	i	i
Cc1cc2[nH]c(=O)c3ccccc3n2n1	77.0	i	i	i	i	i
O=C(O)c1ccc(-n2ncc3c2/C(=C/c2cccc([N+](=O)[O-])c2)CC3)cc1	i	i	72.5	i	i	i
SMILES	Cardio protect	MIN6 prolif	CRFR2-BP antag	iPSC survival up	CRFR2-BP ag	UCH37 inh
Nc1cc2[nH]c(=O)c3ccccc3c2cc1[N+](=O)[O-]	81	nt	i	i	i	nt
Cc1c(C(=O)Nc2ccc3nc(N4CCOCC4)sc3c2)oc2ccccc12	58.4	i	i	i	i	i
Cc1csc(NN=Cc2ccc(O)c([N+](=O)[O-])c2)n1	nt	nt	nt	nt	nt	20
CCCNC(=O)C1CC(=O)N(c2ccc(OCC)cc2)C1 (stereo unspecified)	i	i	56	i	i	i
O=C(Nc1ccc(F)cc1F)c1csc(-c2ccncc2)n1	i	i	i	i	i	i
O=C(O)C(Cc1ccccc1)N1C(=O)/C(=C/C=C/c2ccco2)SC1=S (stereo unspecified)	i	nt	i	i	i	24
O=C1C=C(Nc2cccnc2)c2ccccc2C1=O	i	nt	i	i	i	nt
COc1ccc(O)c(CNn2c(-c3ccc(Br)cc3)nc3ccccc3c2=O)c1	50.2	i	i	i	i	i
O=C(CNC(=O)c1ccc(S(=O)(=O)N2CCCC2)cc1)NN=Cc1ccc(Cl)cc1	nt	nt	nt	nt	nt	i
COc1ccc2[nH]c(C(=O)NCCN3CCOCC3)cc2c1	i	i	i	i	i	i
C/C(C=NNC(=O)c1cc(-c2ccc(Cl)cc2)nc2ccccc12)=C\c1ccco1	nt	nt	nt	nt	nt	i
Cc1ccccc1OCC(=O)OCC(=O)NC12CC3CC(CC(C3)C1)C2	i	nt	i	i	i	nt
CN(C)c1ccc(C=NNC(=O)CSc2ccccn2)cc1	nt	nt	nt	nt	nt	i
CCCC=NNC(=O)c1ccccc1O	nt	nt	nt	nt	nt	i
CC(=O)Oc1ccc2occ(C=Nc3cc(=O)[nH]c(=S)[nH]3)c(=O)c2c1	nt	nt	nt	nt	nt	i
Cc1cc[n+](C2=C([O-])c3ccccc3C(=O)/C2=N\S(=O)(=O)c2cccs2)cc1C	i	i	i	i	i	i
O=C(CN1CCCc2ccccc21)N/N=C/c1ccc(O)cc1O	51.7	i	i	i	i	nt
O=c1[nH]c(SCc2nc3c(cnn3-c3ccccc3)c(=O)[nH]2)nc2ccccc12	53	nt	i	i	i	i
COc1ccc(C(C)NC(=O)c2ccccc2)cc1 (stereo unspecified)	i	i	i	i	i	i
O=C(COc1ccccc1C(=O)c1cnn(-c2ccccc2)c1)Nc1ccc2ccccc2c1	i	i	141	i	i	i
CC(CC(=O)Nc1ccc2c(c1)OCCO2)=NNC(=O)COc1ccc(Cl)c(C)c1	nt	nt	nt	nt	nt	i
CC(=NNc1cccc2cccnc12)c1ccc(N)cc1	nt	nt	nt	nt	nt	i
CCOC(=O)c1ccc(NC(=O)c2nc[nH]c2C(=O)NCCCCNC(=O)c2[nH]cnc2C(=O)Nc2ccc(C(=O)OCC)cc2)cc1	57.7	i	i	i	i	nt
Cc1ccc(-c2csc3nc[nH]c(=S)c23)cc1	i	i	i	i	i	i
Cc1ccc(NC(=O)c2nc[nH]c2C(=O)NCCCCCNC(=O)OC(C)(C)C)cc1	55	i	i	i	i	i
SMILES	Cardio protect	MIN6 prolif	CRFR2-BP antag	iPSC survival up	CRFR2-BP ag	UCH37 inh
Cn1c(=O)n(C)c2cc(C=NNC(=S)NCc3ccccc3)ccc21	nt	nt	nt	nt	nt	i
O=c1[nH]c2c(c(=O)[nH]1)CCCCCC2	i	nt	i	i	i	i
CNC(=O)CN(c1cc([N+](=O)[O-])ccc1OC)S(C)(=O)=O	i	i	i	i	i	i
O=C(NCCN1CCOCC1)c1cc(-c2ccccc2)nc2ccccc12	i	nt	i	i	i	nt
COc1ccc(/C=c2\s/c(=C/C(=O)c3ccc(C)cc3)[nH]c2=O)cc1OC	i	i	i	i	182	nt
C=CCn1c(SCc2ccc(F)cc2)nc2c1c(=O)[nH]c(=O)n2C	i	i	62.1	i	i	i
CC1(c2ccccc2)NC(=O)N(CC(=O)Nc2cccc(/C=C/c3ccccn3)c2)C1=O (stereo unspecified)	68	i	i	i	i	i
